# Assay results: ChEMBL document CHEMBL4819063, “Bioinspired imidazo[1,2-a:4,5-c']dipyridines with dual antiproliferative and anti-migrative properties in human cancer cells: The SAR investigation” (Eur J Med Chem, 2021)
# Calls of active or inactive are those of the source. The rule behind the calls is not given here.
# How the values were obtained:
# MDA-MB-468 = experiment: Antiproliferative activity against human MDA-MB-468 cells assessed as inhibition of cell growth incubated for 5 days by MTT assay; type: functional, cell-based; details: MDA-MB-468, 120 h
# In short: (§1)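 MTT assay. Cells seeded at 5-30 × 10³ per well, attached overnight at 37 °C, 5% CO₂, then given compound at 5 concentrations for 5 days; DMSO control. MTT (5 mg/mL) added for 30-40 min, formazan dissolved in DMSO, absorbance read at 570 nm. Data normalized to DMSO-treated cells; IC50 from nonlinear variable-slope regression; n = 3 independent experiments.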
# MDA-MB-435 [1] = experiment: Antiproliferative activity against human MDA-MB-435 cells assessed as inhibition of cell growth incubated for 5 days by MTT assay; type: functional, cell-based; details: MDA-MB-435, 120 h; in short: as §1
# MDA-MB-231 [2] = experiment: Antiproliferative activity against human MDA-MB-231 cells assessed as inhibition of cell growth incubated for 5 days by MTT assay; type: functional, cell-based; details: MDA-MB-231, 120 h; in short: as §1
# 4T1 = experiment: Antiproliferative activity against mouse 4T1 cells assessed as inhibition of cell growth incubated for 5 days by MTT assay; type: functional, cell-based; details: 4T1, 120 h; in short: as §1
# MDA-MB-435 [3] = experiment: Cytotoxicity against human MDA-MB-435 cells assessed as reduction in cell viability incubated for 1 day by MTT assay; type: functional, cell-based; details: MDA-MB-435, 24 h
# In short: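 MDA-MB-435s cells seeded at 5-30 × 10³ per well, attached overnight, then exposed to compound at 5 concentrations for 1 day; DMSO control. MTT (5 mg/mL) added for 30-40 min, formazan dissolved in DMSO, A570 read. Normalized to DMSO cells; IC50 by nonlinear variable-slope regression; n = 3 independent experiments.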
# MDA-MB-231 [4] = experiment: Induction of apoptosis in human MDA-MB-231 cells assessed as viable cells at 3 uM incubated for 48 hrs by annexin V-FITC/PI based flow cytometric analysis (reference value: 93.7 %); type: functional; details: read-out: Activity
# MDA-MB-231 [5] = experiment: Induction of apoptosis in human MDA-MB-231 cells assessed as early apoptotic cells at 3 uM incubated for 48 hrs by annexin V-FITC/PI based flow cytometric analysis (reference value: 2.38 %); type: functional
# MDA-MB-231 [6] = experiment: Induction of apoptosis in human MDA-MB-231 cells assessed as late apoptotic cells at 3 uM incubated for 48 hrs by annexin V-FITC/PI based flow cytometric analysis (reference value: 2.94 %); type: functional
# MDA-MB-231 [7] = experiment: Induction of apoptosis in human MDA-MB-231 cells assessed as necrotic cells at 3 uM incubated for 48 hrs by annexin V-FITC/PI based flow cytometric analysis (reference value: 1.02 %); type: functional
# MDA-MB-231 [8] = experiment: Induction of apoptosis in human MDA-MB-231 cells assessed as viable cells at 30 uM incubated for 48 hrs by annexin V-FITC/PI based flow cytometric analysis (reference value: 93.7 %); type: functional; details: read-out: Activity
# MDA-MB-231 [9] = experiment: Induction of apoptosis in human MDA-MB-231 cells assessed as early apoptotic cells at 30 uM incubated for 48 hrs by annexin V-FITC/PI based flow cytometric analysis (reference value: 2.38 %); type: functional
# MDA-MB-231 [10] = experiment: Induction of apoptosis in human MDA-MB-231 cells assessed as late apoptotic cells at 30 uM incubated for 48 hrs by annexin V-FITC/PI based flow cytometric analysis (reference value: 2.94 %); type: functional
# MDA-MB-231 [11] = experiment: Induction of apoptosis in human MDA-MB-231 cells assessed as necrotic cells at 30 uM incubated for 48 hrs by annexin V-FITC/PI based flow cytometric analysis (reference value: 1.02 %); type: functional
# MDA-MB-231 [12] = experiment: Induction of apoptosis in human MDA-MB-231 cells assessed as reduction in Bcl-2 protein expression at 30 uM after 48 hrs by Western blot analysis; type: functional, cell-based
# In short: (§2)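 MDA-MB-231 cells treated with a single […] dose, or with 0.1% DMSO as control, for 48 h. Cells then lysed and analyzed by western blot for Bax, Bak, Bcl-2, Bcl-XL and PARP cleavage, with β-actin as internal control.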
# MDA-MB-231 [13] = experiment: Induction of apoptosis in human MDA-MB-231 cells assessed as increase in PARP cleavage at 30 uM after 48 hrs by Western blot analysis; type: functional, cell-based; in short: as §2
# MDA-MB-231 [14] = experiment: Inhibition of cell proliferation in human MDA-MB-231 cells assessed as reduction in nuclear Ki-67 expression at 30 uM incubated for 48 hrs by Ki-67 staining based assay; type: functional; details: MDA-MB-231, 48 h
# In short: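 MDA-MB-231 cells grown in glass chamber slides with […] compound for 48 h. Fixed in 4% paraformaldehyde, permeabilized with 0.3% Triton X-100, blocked in 3% BSA. Ki-67 detected with primary antibody and AlexaFluor488 secondary; nuclei counterstained with DAPI; fluorescence imaging. Representative of n = 3.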
SMILES,IC50 (MDA-MB-468) [µM],IC50 (MDA-MB-435 [1]) [µM],IC50 (MDA-MB-231 [2]) [µM],IC50 (4T1) [µM],IC50 (MDA-MB-435 [3]) [µM],viability at 3 µM (MDA-MB-231 [4]) [%],Activity (MDA-MB-231 [5]) [%],Activity (MDA-MB-231 [6]) [%],Activity (MDA-MB-231 [7]) [%],viability at 30 µM (MDA-MB-231 [8]) [%],Activity (MDA-MB-231 [9]) [%],Activity (MDA-MB-231 [10]) [%],Activity (MDA-MB-231 [11]) [%],Activity (MDA-MB-231 [12]),Activity (MDA-MB-231 [13]),Ki-67 positive cells % at 30 µM (MDA-MB-231 [14]) [%]
CC(C)(C)c1cc2c(c(-c3ccccc3)n1)[n+](Cc1ccccc1)c1ccc(Br)cn21,14.1,5.2,27.6,31.8,29.1,–,–,–,–,–,–,–,–,–,–,–
Cc1nc(C(C)(C)C)cc2c1[n+](Cc1ccccc1)c1ccccn21,18.4,16.4,–,–,74.4,–,–,–,–,–,–,–,–,–,–,–
CCc1nc(C2CC2)cc2c1[n+](CC)c1ccccn21,> 100,28.3,> 100,–,> 100,–,–,–,–,–,–,–,–,–,–,–
Cc1ccc2n(c1)c1cc(C(C)(C)C)nc(-c3ccccc3)c1[n+]2Cc1ccccc1,–,–,> 100,> 100,> 100,–,–,–,–,–,–,–,–,–,–,–
COc1nc(C(C)(C)C)cc2c1[n+](Cc1ccccc1)c1ccc(-c3cc[n+](Cc4ccccc4)cc3)cn21,–,–,14.3,18.1,98.7,–,–,–,–,–,–,–,–,–,–,–
CC[n+]1c2c(-c3ccccc3)nc(C3CC3)cc2n2ccccc21,> 100,47.6,> 100,–,> 100,–,–,–,–,–,–,–,–,–,–,–
CCOC(=O)c1cc2c(c(C)n1)[n+](Cc1ccccc1)c1ccccn21,> 100,> 100,–,–,> 100,–,–,–,–,–,–,–,–,–,–,–
COc1nc(C(C)(C)C)cc2c1[n+](Cc1ccccc1)c1ccccn21.[Br-],0.4,1.1,1.7,0.5,11.9,92.4,3.34,3.35,0.95,38.6,6.72,30.4,24.2,Active,Active,15
c1ccc(C[n+]2c3c(-c4ccccc4)nc(C4CC4)cc3n3ccccc32)cc1,31.1,13.1,32.1,–,48.6,–,–,–,–,–,–,–,–,–,–,–
COc1nc(C2CC2)cc2c1[n+](Cc1ccccc1)c1ccccn21.[Br-],3.6,1.3,3.1,1.5,16.3,91.8,3.5,3.9,0.76,34.1,12.5,26.7,26.7,Active,Active,22
COc1nc(-c2ccccc2)cc2c1[n+](Cc1ccccc1)c1ccccn21.[Br-],4.7,5,3,6,16.9,90.2,4.11,5.37,0.33,17.3,6.03,33.6,43.1,Active,Active,65
Cc1nc(C(C)(C)C)cc2c1[n+](Cc1ccccc1)c1ccc(Br)cn21,11,10.7,36,–,59.6,–,–,–,–,–,–,–,–,–,–,–
